Measurements as given in article PMC3873039 (Anti-Cancer Agents in Medicinal Chemistry, 2013).

Experiments:
MOLT-3 [1] = assay: NucView caspase 3 activity assay by flow cytometry; assay type: cell-based, human; conditions: for EC50: Homo sapiens, MOLT-3, 24 h, read-out: AP50 (50% induction of apoptosis), Caspase 3 activity assay (C3); for The lowest dose of polyphenols at which there was a significant induction of apoptosis compared to the vehicle control: MOLT-3, caspase 3 activity, 24 h, p<0.05
Procedure, shortened: (§1)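 Seeded at 0.5 x 10⁶ cells/well and treated 24 h, with series of 0–50 or 0–250 µM depending on compound. Normalized to vehicle (0% apoptosis). Mean ± STD, three independent experiments in triplicate. One-way ANOVA/Tukey, p<0.05. AP50 = concentration giving 50% apoptotic cells.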

CCRF-CEM [2] = assay: NucView caspase 3 activity assay by flow cytometry; assay type: cell-based, human; conditions: 24 h; for EC50: Homo sapiens, read-out: AP50 (50% induction of apoptosis), Caspase 3 activity assay (C3); for The lowest dose of polyphenols at which there was a significant induction of apoptosis compared to the vehicle control: caspase 3 activity, p<0.05
Procedure, shortened: as §1

THP-1 [3] = assay: CellTiter-Glo luminescent cell viability assay; assay type: cell-based, human; conditions: THP-1, 24 h, doses 0, 2, 10, 50, 250, 500 µM, p<0.05
Procedure, shortened: (§2)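 Cells grown in RPMI 1640 with 10% FBS, 1.5 mM L-glutamine and penicillin/streptomycin at 37 °C, 5% CO2. Seeded at 2.5 x 10³ cells/well and exposed 24 h to ethanol-dissolved test compound (0, 2, 10, 50, 250, 500 µM) with 0.1% ethanol vehicle. ATP luminescence normalized to vehicle (100%). IC50 taken from linear regression. Lowest significant dose set by one-way ANOVA/Tukey, p<0.05. Triplicates, three independent experiments.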

K562 = assay: CellTiter-Glo luminescent cell viability assay; assay type: cell-based, human; conditions: K562, 24 h, doses 0, 2, 10, 50, 250, 500 µM, p<0.05
Procedure, shortened: as §2

HL60 [4] = assay: NucView caspase 3 activity assay by flow cytometry; assay type: cell-based, human; conditions: for The lowest dose of polyphenols at which there was a significant induction of apoptosis compared to the vehicle control: HL60, caspase 3 activity, 24 h, p<0.05; for EC50: Homo sapiens, HL-60, 24 h, read-out: AP50 (50% induction of apoptosis), Caspase 3 activity assay (C3)
Procedure, shortened: as §1

JURKAT [5] = assay: Cell cycle analysis, propidium iodide flow cytometry; assay type: cell-based, human; conditions: IC50 dose, 24 h, p<0.05
Procedure, shortened: (§3)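 Seeded at 0.5 x 10^6 cells per well in 12-well plates and treated 24 h at the IC50 concentration of each test compound from CellTiter-Glo. Cells were pelleted (400 g, 5 min), PBS-washed and fixed in 80% ethanol overnight at -20 °C. Staining used 50 µg/mL PI plus RNase overnight at 4 °C.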

non-tumor cells (CD34+) [6] = assay: Hoechst 33342 nuclear morphological analysis of apoptosis; assay type: cell-based; conditions: 24 h, read-out: AP50 (50% induction of apoptosis), Hoechst 33342 staining (Hoe)
Procedure, shortened: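 CD34+ cells treated 24 h across the IC25–IC50 range, then pelleted (400 g, 4 °C) and fixed in 4% paraformaldehyde/PBS. Cytospins were air-dried and stained with 10 μg/ml Hoechst 33342 for 10 min in the dark, then viewed by fluorescence microscopy. 200 cells were scored per sample as % apoptotic nuclei (shrinkage, blebbing, chromatin condensation, apoptotic bodies). AP50 = concentration giving 50% apoptosis.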

HL60 [7] = assay: Cell cycle analysis, propidium iodide flow cytometry; assay type: cell-based, human; conditions: HL60, IC50 dose, 24 h; vehicle control G0/G1 = 56.8%
Procedure, shortened: as §3

HL60 [8] = assay: Hoechst 33342 nuclear morphological analysis of apoptosis; assay type: cell-based; conditions: Homo sapiens, HL-60, 24 h, read-out: AP50 (50% induction of apoptosis), Hoechst 33342 staining (Hoe)
Procedure, shortened: (§4)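 Seeded at 0.5 x 10⁶ cells/well in 12-well plates and treated 24 h. Cells were pelleted (400 g, 5 min, 4 °C), washed in PBS, fixed in 4% paraformaldehyde, cytospun, air-dried, then stained with 10 μg/ml Hoechst 33342 for 10 min in the dark. Fluorescence microscopy: 200 cells counted, scored by condensed/intense nuclei, shrinkage, blebbing and apoptotic bodies. % apoptotic nuclei calculated. AP50 = concentration giving 50% apoptotic cells.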

U937 [9] = assay: NucView caspase 3 activity assay by flow cytometry; assay type: cell-based, human; conditions: for EC50: Homo sapiens, U-937, 24 h, read-out: AP50 (50% induction of apoptosis), Caspase 3 activity assay (C3); for The lowest dose of polyphenols at which there was a significant induction of apoptosis compared to the vehicle control: U937, caspase 3 activity, 24 h, p<0.05
Procedure, shortened: as §1

JURKAT [10] = assay: NucView caspase 3 activity assay by flow cytometry; assay type: cell-based, human; conditions: 24 h; for EC50: Homo sapiens, Jurkat, read-out: AP50 (50% induction of apoptosis), Caspase 3 activity assay (C3); for The lowest dose of polyphenols at which there was a significant induction of apoptosis compared to the vehicle control: JURKAT, caspase 3 activity, p<0.05
Procedure, shortened: as §1

KG1a [11] = assay: NucView caspase 3 activity assay by flow cytometry; assay type: cell-based, human; conditions: 24 h; for EC50: Homo sapiens, KG-1a, read-out: AP50 (50% induction of apoptosis), Caspase 3 activity assay (C3); for The lowest dose of polyphenols at which there was a significant induction of apoptosis compared to the vehicle control: KG1a, caspase 3 activity, p<0.05
Procedure, shortened: as §1

MOLT-3 [12] = assay: Hoechst 33342 nuclear morphological analysis of apoptosis; assay type: cell-based; conditions: Homo sapiens, MOLT-3, 24 h, read-out: AP50 (50% induction of apoptosis), Hoechst 33342 staining (Hoe)
Procedure, shortened: as §4

KG1a [13] = assay: as above; assay type: cell-based; conditions: Homo sapiens, KG-1a, 24 h, read-out: AP50 (50% induction of apoptosis), Hoechst 33342 staining (Hoe)
Procedure, shortened: as §4

non-tumor cells (CD34+) [14] = assay: NucView caspase 3 activity assay by flow cytometry; assay type: cell-based; conditions: 24 h; for EC50: read-out: AP50 (50% induction of apoptosis), Caspase 3 activity assay (C3); for The lowest dose of polyphenols at which there was a significant induction of apoptosis compared to the vehicle control: CD34+ non-tumour control cells, caspase 3 activity, p<0.05
THP-1 [15] = assay: Hoechst 33342 nuclear morphological analysis of apoptosis; assay type: cell-based; conditions: Homo sapiens, THP-1, 24 h, read-out: AP50 (50% induction of apoptosis), Hoechst 33342 staining (Hoe)
Procedure, shortened: as §4

U937 [16] = assay: CellTiter-Glo luminescent cell viability assay; assay type: cell-based, human; conditions: U937, 24 h, doses 0, 2, 10, 50, 250, 500 µM, p<0.05
Procedure, shortened: as §2

U937 [17] = assay: Cell cycle analysis, propidium iodide flow cytometry; assay type: cell-based, human; conditions: U937, IC50 dose, 24 h; vehicle control G0/G1 = 44.03%
Procedure, shortened: as §3

[18] = system: non-tumor progenitor cells (CD34+); assay: Cell cycle analysis, propidium iodide flow cytometry; assay type: cell-based; conditions: 24 h, within the IC50 ranges used to treat the leukemic cell lines
MOLT-3 [19] = assay: CellTiter-Glo luminescent cell viability assay; assay type: cell-based, human; conditions: MOLT-3, 24 h, doses 0, 2, 10, 50, 250, 500 µM, p<0.05
Procedure, shortened: as §2

CCRF-CEM [20] = assay: Cell cycle analysis, propidium iodide flow cytometry; assay type: cell-based, human; conditions: IC50 dose, 24 h, vehicle control G0/G1 = 41.9%
Procedure, shortened: as §3

JURKAT [21] = assay: Hoechst 33342 nuclear morphological analysis of apoptosis; assay type: cell-based; conditions: Homo sapiens, 24 h, read-out: AP50 (50% induction of apoptosis), Hoechst 33342 staining (Hoe)
Procedure, shortened: as §4

SMILES | EC50 (MOLT-3 [1]) [µM] | The lowest dose of polyphenols at which there was a significant induction of apoptosis compared to the vehicle control (MOLT-3 [1]) [µM] | EC50 (CCRF-CEM [2]) [µM] | The lowest dose of polyphenols at which there was a significant induction of apoptosis compared to the vehicle control (CCRF-CEM [2]) [µM] | The lowest dose of polyphenols at which there was a significant inhibition of cell proliferation compared to the vehicle control (THP-1 [3]) [µM] | The lowest dose of polyphenols at which there was a significant inhibition of cell proliferation compared to the vehicle control (K562) [µM] | The lowest dose of polyphenols at which there was a significant induction of apoptosis compared to the vehicle control (HL60 [4]) [µM] | EC50 (HL60 [4]) [µM] | Phase of cell cycle accumulation (JURKAT [5]) | EC50 (non-tumor cells (CD34+) [6]) [µM] | Percentage of cells in G0/G1 phase of cell cycle (significant accumulation) (HL60 [7]) | EC50 (HL60 [8]) [µM] | EC50 (U937 [9]) [µM] | The lowest dose of polyphenols at which there was a significant induction of apoptosis compared to the vehicle control (U937 [9]) [µM] | EC50 (JURKAT [10]) [nM] | The lowest dose of polyphenols at which there was a significant induction of apoptosis compared to the vehicle control (JURKAT [10]) [µM] | EC50 (KG1a [11]) [µM] | The lowest dose of polyphenols at which there was a significant induction of apoptosis compared to the vehicle control (KG1a [11]) [µM] | EC50 (MOLT-3 [12]) [µM] | EC50 (KG1a [13]) [µM] | further results
O=C(O)c1cc(O)c2c(c1)C(=O)c1cccc(O)c1C2=O [Rhein] | 200 | 50 | 200 | 50 | 50 | 50 | 50 | > 250 | S-phase | > 500 | G0/G1=65% | > 500 | 60 | 50 | > 250000 | 50 | > 250 | 50 | 265 | > 500 | EC50 (non-tumor cells (CD34+) [14]): > 250 µM; The lowest dose of polyphenols at which there was a significant induction of apoptosis compared to the vehicle control (non-tumor cells (CD34+) [14]): 50 µM; EC50 (THP-1 [15]): 60 µM; The lowest dose of polyphenols at which there was a significant inhibition of cell proliferation compared to the vehicle control (U937 [16]): 50 µM; Percentage of cells in G0/G1 phase of cell cycle (significant accumulation) (U937 [17]): G0/G1 =55%; Cell cycle arrest in non-tumour control cells [18]: No Arrest <50µM; The lowest dose of polyphenols at which there was a significant inhibition of cell proliferation compared to the vehicle control (MOLT-3 [19]): 50 µM; Percentage of cells in G0/G1 phase of cell cycle (significant accumulation) (CCRF-CEM [20]): G0/G1 =54%; EC50 (JURKAT [21]): > 500 µM
Cc1cc(O)c2c(c1)C(=O)c1cc(O)cc(O)c1C2=O [Emodin] | 5 | 2 | > 10 | 10 | 2 | 2 | 10 | 8.5 | G0/G1 phase | > 500 | G0/G1 =67.7% | 6 | 4 | 2 | 2000 | 2 | > 10 | 2 | 9 | > 500 | EC50 (non-tumor cells (CD34+) [14]): > 10 µM; The lowest dose of polyphenols at which there was a significant induction of apoptosis compared to the vehicle control (non-tumor cells (CD34+) [14]): 10 µM; EC50 (THP-1 [15]): 10 µM; The lowest dose of polyphenols at which there was a significant inhibition of cell proliferation compared to the vehicle control (U937 [16]): 2 µM; Percentage of cells in G0/G1 phase of cell cycle (significant accumulation) (U937 [17]): G0/G1 =60%; Cell cycle arrest in non-tumour control cells [18]: No Arrest <50µM; The lowest dose of polyphenols at which there was a significant inhibition of cell proliferation compared to the vehicle control (MOLT-3 [19]): 2 µM; Percentage of cells in G0/G1 phase of cell cycle (significant accumulation) (CCRF-CEM [20]): G0/G1 =50%; EC50 (JURKAT [21]): 9 µM
